Experimental data reported in PubChem BioAssay AID602174 (The Scripps Research Institute Molecular Screening Center, 2012).

test system: MCF7 proliferation, sulforhodamine B absorbance; assay: growth effect on ER-positive breast cancer cells – cell-based, absorbance, MCF7, counter-screen for AHR activator project, late-stage follow-up (AID 602174); details: at 10 µM
Outline: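 System: MCF7 cell line; Quantity: 2,000 cells per well; Replicates: triplicate or more wells; Buffer or medium: alpha-MEM plus 10% FBS; Measured by: SRB absorbance, 490 nm with 650 nm background subtracted; Schedule: 24 h post-seeding before treatment, then 8–10 day compound exposure at 37 °C.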

| SMILES | proliferation change [%] |
| --- | --- |
| Cc1ccc(-c2cc(-c3cccs3)[nH]n2)c(O)c1 | -98.1 |
| Cc1nnc(N2C(=O)c3cccc4c([N+](=O)[O-])ccc(c34)C2=O)s1 | -79 |
| CCOc1ccc(-c2cc(C)n3nc(C(N)=O)cc3n2)cc1 | -20.5 |
| COc1ccc(NC(=O)c2cccc3c(Br)cccc23)cc1 | -59.5 |
| Cn1c(C(=O)N2CCC(C(N)=O)CC2)cc2cc(Cl)ccc21 | -49.2 |
| Cc1nc(N)nc(Nc2ccc(Cl)cc2)c1Br | -86.8 |
| Cc1csc(SCC(=O)Nc2ccc(Cl)cn2)n1 | -63.2 |
| CCOC(=O)Cc1cc(-c2ccc(O)cc2)nc2ccc3ccccc3c12 | -84.8 |
| COc1ccccc1NC(=O)c1ccc(C(=O)Nc2ccccc2OC)nc1 | -90.8 |
| Cc1c(-c2ccn[nH]2)cc(NC(=O)c2ccc(Cl)cc2)c(=O)n1N | -73 |
